Measured values reported in ChEMBL document CHEMBL1144645, “The discovery of highly selective erbB2 (Her2) inhibitors for the treatment of cancer” (Bioorg Med Chem Lett, 2007).

Assays:
[1] = Clearance in rat at 2 mg/kg, iv; type: ADME, organism-based; set-up: dose 2 mg/kg, route intravenous; conditions: in vivo
Outline: (§1)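 Single 2 mg/kg IV dose (HCl salt) to define clearance, volume of distribution and half-life; oral arm given 5 mg/kg in 0.5% methylcellulose to derive bioavailability (F).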

[2] = Bioavailability in rat at 5 mg/kg, po; type: ADME, organism-based; conditions: in vivo; outline: as §1
[3] = Half life in rat at 2 mg/kg, iv after 1 hr; type: ADME, organism-based; set-up: dose 2 mg/kg, route intravenous; conditions: in vivo; outline: as §1
[4] = Volume of distribution in rat at 2 mg/kg, iv; type: ADME, organism-based; set-up: dose 2 mg/kg, route intravenous; conditions: in vivo, read-out: Vdss; outline: as §1
[5] = target: Epidermal growth factor receptor and ErbB2 (HER1 and HER2) (Homo sapiens) (UniProt P04626+P00533); assay: Selectivity for erbB2 over EGFR; type: protein assay
Outline: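 Cell selectivity: IC50 ratio between two NIH3T3 lines run under identical conditions, one carrying human EGFR and one carrying the EGFR-extracellular/erbB2-intracellular chimera. Each line takes 2 h inhibitor, then 15 min human recombinant EGF. Phosphotyrosine measured with HRP-PY-54 and TMB at 450 nm.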

[6] = target: T1, Receptor tyrosine-protein kinase erbB-2 (Homo sapiens, UniProt P04626); assay: Inhibition of erbB2 in NH3T3 cells; type: cell-based
T1 sequence (P04626 whole entry, the tested form may be a part): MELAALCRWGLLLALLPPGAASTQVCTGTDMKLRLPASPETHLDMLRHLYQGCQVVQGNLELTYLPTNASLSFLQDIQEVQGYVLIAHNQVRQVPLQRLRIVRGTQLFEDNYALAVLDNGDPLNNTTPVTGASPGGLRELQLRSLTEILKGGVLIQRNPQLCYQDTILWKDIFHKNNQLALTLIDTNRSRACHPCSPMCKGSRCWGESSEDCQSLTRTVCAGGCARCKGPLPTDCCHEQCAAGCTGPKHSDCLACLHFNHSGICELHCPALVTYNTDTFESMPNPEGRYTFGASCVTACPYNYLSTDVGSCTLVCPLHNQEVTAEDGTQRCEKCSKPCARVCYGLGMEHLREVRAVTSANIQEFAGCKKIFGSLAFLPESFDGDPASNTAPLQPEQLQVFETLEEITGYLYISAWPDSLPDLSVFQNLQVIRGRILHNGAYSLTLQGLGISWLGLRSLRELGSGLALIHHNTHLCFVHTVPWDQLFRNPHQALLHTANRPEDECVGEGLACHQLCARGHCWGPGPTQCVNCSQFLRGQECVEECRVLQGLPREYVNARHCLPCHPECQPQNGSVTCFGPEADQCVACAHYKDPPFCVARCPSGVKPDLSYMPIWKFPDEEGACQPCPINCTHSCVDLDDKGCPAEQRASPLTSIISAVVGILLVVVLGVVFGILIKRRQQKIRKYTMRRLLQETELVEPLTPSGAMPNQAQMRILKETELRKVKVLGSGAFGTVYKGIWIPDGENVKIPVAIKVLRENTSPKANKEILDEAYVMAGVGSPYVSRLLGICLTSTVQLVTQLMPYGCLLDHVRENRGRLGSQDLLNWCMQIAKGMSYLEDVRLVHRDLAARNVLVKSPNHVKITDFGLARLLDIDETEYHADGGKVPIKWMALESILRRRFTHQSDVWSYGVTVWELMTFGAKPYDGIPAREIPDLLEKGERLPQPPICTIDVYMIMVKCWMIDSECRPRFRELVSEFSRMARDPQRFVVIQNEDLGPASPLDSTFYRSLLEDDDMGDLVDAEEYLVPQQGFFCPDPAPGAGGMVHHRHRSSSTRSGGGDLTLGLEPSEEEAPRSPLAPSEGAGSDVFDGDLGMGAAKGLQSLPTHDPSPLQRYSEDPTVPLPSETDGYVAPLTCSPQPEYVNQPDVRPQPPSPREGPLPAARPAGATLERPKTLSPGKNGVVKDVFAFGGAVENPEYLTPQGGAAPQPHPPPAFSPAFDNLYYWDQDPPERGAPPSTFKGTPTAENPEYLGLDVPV
Outline: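 NIH3T3 cells expressing a chimera of EGFR extracellular and erbB2 intracellular domains are plated, exposed to inhibitor for 2 h, then stimulated with human recombinant EGF for 15 min. Receptor phosphotyrosine read with HRP-PY-54 antibody and TMB, A450. IC50 is the mean of at least two experiments.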

[7] = target: T1, Receptor tyrosine-protein kinase erbB-2; assay: Inhibition of erbB2 expressed in Sf9 cells
Outline: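 GST-tagged erbB2 intracellular domain (residues 675–1255) made in baculovirus/Sf9 and purified; ~15 ng enzyme phosphorylates poly(Glu,Tyr) with 1 mM ATP plus inhibitor over 6 min. Phosphotyrosine detected by HRP-PY-54 antibody and TMB, A450. IC50 is the mean of at least two experiments.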

[8] = target: Epidermal growth factor receptor (Homo sapiens) (UniProt P00533); assay: Inhibition of EGFR
Sequence of Epidermal growth factor receptor (Homo sapiens) (P00533 whole entry): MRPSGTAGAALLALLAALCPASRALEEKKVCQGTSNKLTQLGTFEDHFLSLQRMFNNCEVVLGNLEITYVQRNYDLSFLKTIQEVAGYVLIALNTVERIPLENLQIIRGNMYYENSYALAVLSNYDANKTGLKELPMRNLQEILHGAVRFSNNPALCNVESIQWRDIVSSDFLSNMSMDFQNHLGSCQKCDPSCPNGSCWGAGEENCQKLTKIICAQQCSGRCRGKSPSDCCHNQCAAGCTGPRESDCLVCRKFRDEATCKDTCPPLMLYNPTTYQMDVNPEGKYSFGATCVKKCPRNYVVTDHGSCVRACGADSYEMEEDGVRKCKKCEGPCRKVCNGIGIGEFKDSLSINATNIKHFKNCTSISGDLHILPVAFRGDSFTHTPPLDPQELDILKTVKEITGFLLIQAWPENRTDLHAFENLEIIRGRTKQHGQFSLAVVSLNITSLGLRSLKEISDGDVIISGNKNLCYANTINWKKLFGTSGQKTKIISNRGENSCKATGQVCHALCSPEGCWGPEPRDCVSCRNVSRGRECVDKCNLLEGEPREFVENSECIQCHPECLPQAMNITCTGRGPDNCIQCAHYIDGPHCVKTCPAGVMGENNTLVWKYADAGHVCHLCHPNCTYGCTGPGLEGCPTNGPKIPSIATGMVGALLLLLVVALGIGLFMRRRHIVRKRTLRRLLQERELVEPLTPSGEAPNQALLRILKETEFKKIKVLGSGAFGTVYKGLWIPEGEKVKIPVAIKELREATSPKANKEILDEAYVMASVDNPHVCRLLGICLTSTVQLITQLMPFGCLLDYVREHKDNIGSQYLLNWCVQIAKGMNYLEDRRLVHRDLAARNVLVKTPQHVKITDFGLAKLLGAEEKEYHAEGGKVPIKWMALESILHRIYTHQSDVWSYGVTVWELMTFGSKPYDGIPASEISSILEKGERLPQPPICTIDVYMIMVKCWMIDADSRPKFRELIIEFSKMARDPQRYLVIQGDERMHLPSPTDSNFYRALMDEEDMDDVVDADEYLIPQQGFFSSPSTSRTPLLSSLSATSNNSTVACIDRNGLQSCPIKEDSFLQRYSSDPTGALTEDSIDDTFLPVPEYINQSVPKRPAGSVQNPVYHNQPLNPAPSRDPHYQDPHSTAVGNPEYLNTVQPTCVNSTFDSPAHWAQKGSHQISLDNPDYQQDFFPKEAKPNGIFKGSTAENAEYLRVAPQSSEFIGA

[9] = target: Insulin receptor (Homo sapiens) (UniProt P06213); assay: Inhibition of IRK
[10] = target: Insulin-like growth factor 1 receptor (Homo sapiens) (UniProt P08069); assay: Inhibition of IGF1R
[11] = target: Cyclin-dependent kinase 2 (Homo sapiens) (UniProt P24941); assay: Inhibition of CDK2
[12] = target: Tyrosine-protein kinase Lck (Homo sapiens) (UniProt P06239); assay: Inhibition of LCK
Sequence of Tyrosine-protein kinase Lck (Homo sapiens) (P06239 2-509 limits assumed): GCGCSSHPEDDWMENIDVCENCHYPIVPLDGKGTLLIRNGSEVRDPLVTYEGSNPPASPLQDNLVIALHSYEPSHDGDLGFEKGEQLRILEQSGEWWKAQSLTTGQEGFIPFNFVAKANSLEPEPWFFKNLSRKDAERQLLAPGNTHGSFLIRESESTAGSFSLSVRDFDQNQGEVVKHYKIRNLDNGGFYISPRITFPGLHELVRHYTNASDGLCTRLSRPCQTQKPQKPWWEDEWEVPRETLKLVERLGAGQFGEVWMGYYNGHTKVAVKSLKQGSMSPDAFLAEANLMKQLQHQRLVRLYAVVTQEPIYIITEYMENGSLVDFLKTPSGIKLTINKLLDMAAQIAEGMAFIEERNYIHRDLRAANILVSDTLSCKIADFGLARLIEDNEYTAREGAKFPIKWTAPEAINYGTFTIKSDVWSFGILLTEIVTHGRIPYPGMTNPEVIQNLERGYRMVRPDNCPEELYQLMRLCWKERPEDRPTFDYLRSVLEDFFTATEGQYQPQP

[13] = target: Cyclin-dependent kinase 5 (Homo sapiens) (UniProt Q00535); assay: Inhibition of CDK5
Sequence of Cyclin-dependent kinase 5 (Homo sapiens) (Q00535 whole entry, looked up): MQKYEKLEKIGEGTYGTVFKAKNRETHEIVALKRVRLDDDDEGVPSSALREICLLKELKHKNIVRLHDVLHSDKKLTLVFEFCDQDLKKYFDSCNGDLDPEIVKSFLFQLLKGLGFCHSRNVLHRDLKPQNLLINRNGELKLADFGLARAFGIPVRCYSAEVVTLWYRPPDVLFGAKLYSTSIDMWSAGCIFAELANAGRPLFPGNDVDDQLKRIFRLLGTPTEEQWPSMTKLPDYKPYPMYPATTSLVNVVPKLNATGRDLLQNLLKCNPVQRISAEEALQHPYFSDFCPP

[14] = target: Proto-oncogene tyrosine-protein kinase Src (Homo sapiens) (UniProt P12931); assay: Inhibition of cSRC
Sequence of Proto-oncogene tyrosine-protein kinase Src (Homo sapiens) (P12931 2-536 limits assumed): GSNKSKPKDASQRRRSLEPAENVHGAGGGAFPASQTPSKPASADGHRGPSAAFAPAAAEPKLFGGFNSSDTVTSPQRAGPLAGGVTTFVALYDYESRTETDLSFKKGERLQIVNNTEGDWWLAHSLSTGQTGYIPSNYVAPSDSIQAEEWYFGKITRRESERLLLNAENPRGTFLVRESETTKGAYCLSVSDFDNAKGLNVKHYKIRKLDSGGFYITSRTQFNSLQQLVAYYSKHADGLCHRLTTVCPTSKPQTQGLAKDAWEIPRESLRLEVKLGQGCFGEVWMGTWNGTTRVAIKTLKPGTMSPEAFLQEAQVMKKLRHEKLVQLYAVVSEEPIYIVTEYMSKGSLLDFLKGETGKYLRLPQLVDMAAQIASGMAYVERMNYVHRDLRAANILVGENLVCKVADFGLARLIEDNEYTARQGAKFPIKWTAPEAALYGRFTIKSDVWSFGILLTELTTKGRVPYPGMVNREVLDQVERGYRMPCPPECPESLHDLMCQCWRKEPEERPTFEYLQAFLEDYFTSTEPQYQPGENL

[15] = target: Protein kinase C alpha type (Homo sapiens) (UniProt P17252); assay: Inhibition of PKCalpha
[16] = target: Protein kinase C theta type (Homo sapiens) (UniProt Q04759); assay: Inhibition of PKCtheta
Sequence of Protein kinase C theta type (Homo sapiens) (Q04759 whole entry, looked up): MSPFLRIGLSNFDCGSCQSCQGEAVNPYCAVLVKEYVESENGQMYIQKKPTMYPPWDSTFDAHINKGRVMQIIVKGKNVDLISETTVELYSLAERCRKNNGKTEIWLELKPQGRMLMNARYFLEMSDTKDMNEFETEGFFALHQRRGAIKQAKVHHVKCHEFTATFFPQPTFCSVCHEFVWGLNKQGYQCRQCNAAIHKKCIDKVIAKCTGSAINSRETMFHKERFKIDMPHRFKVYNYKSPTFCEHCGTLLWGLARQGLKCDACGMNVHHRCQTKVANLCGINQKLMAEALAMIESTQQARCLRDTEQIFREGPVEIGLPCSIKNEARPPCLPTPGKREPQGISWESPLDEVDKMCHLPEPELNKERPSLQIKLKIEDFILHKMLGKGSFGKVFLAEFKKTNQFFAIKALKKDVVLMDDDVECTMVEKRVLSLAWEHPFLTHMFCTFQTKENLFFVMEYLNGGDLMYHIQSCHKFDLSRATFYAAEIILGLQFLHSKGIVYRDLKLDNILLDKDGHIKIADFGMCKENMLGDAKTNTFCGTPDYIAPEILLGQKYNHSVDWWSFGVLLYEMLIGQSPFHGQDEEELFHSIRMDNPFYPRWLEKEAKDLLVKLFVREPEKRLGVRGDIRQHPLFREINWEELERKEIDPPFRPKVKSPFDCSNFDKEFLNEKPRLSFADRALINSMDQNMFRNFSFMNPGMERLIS

[17] = target: Tyrosine-protein kinase Fes/Fps (Homo sapiens) (UniProt P07332); assay: Inhibition of FES
[18] = target: T2, Tyrosine-protein kinase JAK3 (Homo sapiens) (UniProt P52333); assay: Inhibition of JAK3
T2 sequence (whole entry): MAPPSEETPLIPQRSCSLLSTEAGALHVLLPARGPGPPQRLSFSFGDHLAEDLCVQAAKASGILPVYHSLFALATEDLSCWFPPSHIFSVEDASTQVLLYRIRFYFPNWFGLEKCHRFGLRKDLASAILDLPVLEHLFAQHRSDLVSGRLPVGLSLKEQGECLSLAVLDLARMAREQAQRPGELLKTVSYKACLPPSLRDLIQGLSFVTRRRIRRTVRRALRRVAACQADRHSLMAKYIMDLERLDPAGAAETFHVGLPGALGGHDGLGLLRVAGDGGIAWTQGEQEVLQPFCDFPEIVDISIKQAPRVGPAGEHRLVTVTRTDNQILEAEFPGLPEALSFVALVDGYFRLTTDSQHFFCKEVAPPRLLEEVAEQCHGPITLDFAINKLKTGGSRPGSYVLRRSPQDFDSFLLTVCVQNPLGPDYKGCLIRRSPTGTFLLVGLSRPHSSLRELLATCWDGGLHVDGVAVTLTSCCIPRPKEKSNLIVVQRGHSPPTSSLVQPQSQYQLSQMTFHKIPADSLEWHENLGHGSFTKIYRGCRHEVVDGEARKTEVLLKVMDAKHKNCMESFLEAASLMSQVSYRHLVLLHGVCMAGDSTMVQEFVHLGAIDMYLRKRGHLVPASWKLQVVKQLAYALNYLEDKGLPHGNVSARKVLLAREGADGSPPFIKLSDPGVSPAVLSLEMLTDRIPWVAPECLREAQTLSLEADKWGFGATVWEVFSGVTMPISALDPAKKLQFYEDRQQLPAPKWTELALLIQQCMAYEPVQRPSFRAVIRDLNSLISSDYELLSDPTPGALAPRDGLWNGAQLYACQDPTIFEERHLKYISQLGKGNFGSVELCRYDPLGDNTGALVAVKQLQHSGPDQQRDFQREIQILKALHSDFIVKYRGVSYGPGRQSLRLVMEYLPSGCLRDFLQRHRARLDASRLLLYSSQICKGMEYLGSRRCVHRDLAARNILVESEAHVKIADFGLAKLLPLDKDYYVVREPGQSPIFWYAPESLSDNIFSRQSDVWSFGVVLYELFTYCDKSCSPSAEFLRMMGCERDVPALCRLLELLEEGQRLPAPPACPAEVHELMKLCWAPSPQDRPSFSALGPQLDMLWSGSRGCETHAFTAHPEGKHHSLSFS

[19] = target: Platelet-derived growth factor receptor beta (Homo sapiens) (UniProt P09619); assay: Inhibition of PDGFRB
[20] = target: cAMP-dependent protein kinase (PKA) (Homo sapiens) (UniProt P22694+P17612+P22612); assay: Inhibition of PKA; type: protein assay
[21] = target: Wee1-like protein kinase (Homo sapiens) (UniProt P30291); assay: Inhibition of Wee1
[22] = Permeability from apical to basolateral side of Caco-2 cell membrane; type: ADME, cell-based; conditions: human, read-out: permeability

SMILES | Selectivity ratio [5] | IC50 [6] [nM] | IC50 [7] [nM] | other results
Cc1cc(Nc2ncnc3cnc(N4CCOCC4)cc23)ccc1OC1CCN(C(=O)C2CCCC2)CC1 | > 300 | 33 | 18 | clearance [1]: 2.5 mL/min/kg; bioavailability [2]: 54%; half-life [3]: 1 h; Vd [4]: 0.2 L/kg
COCCOc1cc2ncnc(Nc3ccc(OC4CCN(C(=O)C5CCCC5)CC4)c(C)c3)c2cc1OCCOC | > 19 | 530 | 77 | 
Cc1cc(Nc2ncnc3cnc(N4CCOCC4)cc23)ccc1OC1CCN(C(=O)CC(C)(C)C)CC1 | > 1000 | < 10 | 23 | 
Cc1cc(Nc2ncnc3cnc(N(C)C)cc23)ccc1OC1CCN(C(=O)Nc2c(F)cccc2F)CC1 | 68 | 20 | 21 | 
Cc1cc(Nc2ncnc3cnc(N4CCN(C)CC4)cc23)ccc1Oc1ccc(C(=O)NCC(C)(C)C)cc1 | > 660 | 15 | 130 | 
Cc1cc(Nc2ncnc3cnc(N(C)C)cc23)ccc1OC1CCN(C(=O)CC(C)(C)C)CC1 | > 230 | < 10 | 51 | 
COCC(=O)NCC#Cc1ccc2ncnc(Nc3ccc(Oc4cccc(C(=O)NC5CCC5)c4)c(C)c3)c2c1 | > 64 | 160 | 230 | 
Cc1cc(Nc2ncnc3ccc(OCCCN4CCOCC4)cc23)ccc1OC1CCN(C(=O)Nc2c(F)cccc2F)CC1 | 32 | 55 | 55 | 
COCC(=O)NCC#Cc1ccc2ncnc(Nc3ccc(OC4CCN(C(=O)CC(C)(C)C)CC4)c(C)c3)c2c1 | 400 | 16 | 94 | 
COCC(=O)NCC#Cc1ccc2ncnc(Nc3ccc(Oc4cccc(C(=O)NCC(C)(C)C)c4)c(C)c3)c2c1 | 91 | 110 | 130 | 
Cc1cc(Nc2ncnc3cnc(N4CCOCC4)cc23)ccc1Oc1ccc(C(=O)NCC(C)(C)C)cc1 | > 410 | 24 | 21 | Activity [8]: > 10 µM; Activity [9]: > 10 µM; Activity [10]: > 10 µM; Activity [11]: > 10 µM; Activity [12]: > 10 µM; Activity [13]: > 10 µM; Activity [14]: > 10 µM; Activity [15]: > 10 µM; Activity [16]: > 10 µM; Activity [17]: > 10 µM; Activity [18]: > 10 µM; Activity [19]: > 10 µM; Activity [20]: > 10 µM; Activity [21]: > 10 µM; Papp A→B [22]: 15.4 ×10⁻⁶ cm/s
COCC(=O)NCC#Cc1ccc2ncnc(Nc3ccc(OC4CCN(C(=O)Nc5c(F)cccc5F)CC4)c(C)c3)c2c1 | > 53 | 190 | 76 | 
Cc1cc(Nc2ncnc3cnc(N(C)C)cc23)ccc1Oc1ccc(C(=O)NCC(C)(C)C)cc1 | > 770 | < 10 | 48 | 
Cc1cc(Nc2ncnc3ccc(OCCCN4CCOCC4)cc23)ccc1OC1CCN(C(=O)CC(C)(C)C)CC1 | > 290 | 34 | 75 | 
COc1cc2ncnc(Nc3ccc(Oc4ccc(C(=O)NCC(C)(C)C)cc4)c(C)c3)c2cc1OC | 1 | 310 | 77 | 
COCCOc1ccc2ncnc(Nc3ccc(OC4CCN(C(=O)CC(C)(C)C)CC4)c(C)c3)c2c1 | > 500 | 19 | 120 | 
COCCOc1ccc2ncnc(Nc3ccc(OC4CCN(C(=O)Nc5c(F)cccc5F)CC4)c(C)c3)c2c1 | > 300 | 33 | 27 | 
COc1cc2ncnc(Nc3ccc(OC4CCN(C(=O)CC(C)(C)C)CC4)c(C)c3)c2cc1OC | > 130 | 76 | 100 | 
